The source made the active and inactive calls. The rule behind the calls is not given here.
What was measured:
[1] = Toxicity in non-irradiated Swiss albino mouse assessed as decrease in Nrf2 level at 50 mg/kg, ip administered for 5 days by ELISA; format: organism-based; conditions: in vivo, 120 h, time 5 day
How it was run: (§1)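 Non-irradiated mice were dosed 50 mg/kg/day i.p. (vehicle 10% DMSO) for 5 days and compared with vehicle controls. On day 3, five mice per group were anesthetized with urethane. Liver homogenates (ice-cold 0.1 M PBS pH 7.4, stored −80 °C) were assayed for Nrf2 and NQO1 by ELISA, for MDA as lipid peroxide marker, and for ROS. Data are mean ± S.E., n = 5, ANOVA with Bonferroni.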

[2] = Toxicity in Swiss albino mouse assessed as effect on liver weight at 50 mg/kg, ip administered for 5 days and observed for 5 days; format: organism-based; conditions: in vivo, 120 h, time 5 day
[3] = test system: Mus musculus; experiment: Antioxidant activity against radiation-induced Swiss albino mouse assessed as decrease in NQO1 level in liver at 50 mg/kg, ip administered for 5 days and irradiated with gamma radiation after 1 hr of compound administration by ELISA relative to control; format: functional; design: scale not given: the % may be the effect or the level left; conditions: time 5 day
How it was run: (§2)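 Mice received 50 mg/kg/day i.p. in 10% DMSO for 5 days, plus whole-body 7 Gy 137Cs gamma (0.655 rad/s) 1 h after the last dose. On day 3, five mice per group were anesthetized with urethane. Livers were homogenized in ice-cold 0.1 M PBS pH 7.4. Nrf2 and NQO1 were measured by ELISA, lipid peroxidation as MDA, plus ROS generation. Data are mean ± S.E., one-way ANOVA with Bonferroni.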

[4] = test system: Mus musculus; experiment: Effect on hematopoiesis in gamma-irradiated Swiss albino mouse assessed as increase in radiation-reduced RBC count at 50 mg/kg, ip administered for 5 days and irradiated with gamma radiation after 1 hr of compound administration by automated micro-analyzer; format: functional, organism-based; conditions: time 5.0 day
How it was run: (§3)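 Dosing was i.p. 50 mg/kg/day in 10% DMSO for 5 days, followed 1 h after the final injection by 7 Gy whole-body 137Cs gamma irradiation. Complete blood count with platelets (RBC, HGB, PLT, WBC) was done on an automated analyzer 3 days after irradiation. Data are mean ± S.E.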

[5] = Toxicity in Swiss albino mouse assessed as effect on body weight at 50 mg/kg, ip administered for 5 days and observed for 30 days; format: organism-based; conditions: in vivo, 720 h, time 30 day
How it was run: (§4)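 Albino mice received the compound at 50 mg/kg/day i.p. daily for 5 days, with 10% DMSO i.p. daily as vehicle control; 80 mice were randomised into four groups. Body weight was recorded weekly and survival was checked daily over 30 days. Mice were housed at 25 ± 5 °C, 60 ± 5% humidity and 12 h light/dark, with food and water ad libitum.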

[6] = test system: Nrf2 (Mus musculus); experiment: Activation of Nrf2 in mouse Hepa1c1c7 cells assessed as increase in NQO1 activity at 10 uM using menadione as substrate incubated for 20 mins followed by substrate addition and measured after 30 mins by spectrophotometry relative to control; conditions: filed as activator, time 50.0 min
[7] = test system: Mus musculus; experiment: Antioxidant activity against radiation-induced Swiss albino mouse assessed as decrease in MDA level in liver at 50 mg/kg, ip administered for 5 days and irradiated with gamma radiation after 1 hr of compound administration by ELISA relative to control; format: functional; design: scale not given: the % may be the effect or the level left; conditions: time 5 day; how it was run: as §2
[8] = test system: Nrf2 (Mus musculus); experiment: Activation of Nrf2 in mouse Hepa1c1c7 cells assessed as increase in NQO1 activity at 2.5 uM using menadione as substrate incubated for 20 mins followed by substrate addition and measured after 30 mins by spectrophotometry relative to control; conditions: filed as activator, time 50.0 min
[9] = target: Nuclear factor erythroid 2-related factor 2 (Mus musculus) (UniProt Q60795); experiment: Activation of Nrf2 in mouse Hepa1c1c7 cells assessed as increase in NQO1 activity at 40 uM using menadione as substrate incubated for 20 mins followed by substrate addition and measured after 30 mins by spectrophotometry relative to control; conditions: filed as activator, time 50.0 min
[10] = test system: Nrf2 (Mus musculus); experiment: Activation of Nrf2 in mouse Hepa1c1c7 cells assessed as increase in NQO1 activity at 0.625 uM using menadione as substrate incubated for 20 mins followed by substrate addition and measured after 30 mins by spectrophotometry relative to control; conditions: filed as activator, time 50.0 min
[11] = test system: Mus musculus; experiment: Antioxidant activity against radiation-induced Swiss albino mouse assessed as increase in Nrf2 level in liver at 50 mg/kg, ip administered for 5 days and irradiated with gamma radiation after 1 hr of compound administration by ELISA relative to control; format: functional; conditions: time 5 day; how it was run: as §2
[12] = test system: Mus musculus; experiment: Effect on hematopoiesis in gamma-irradiated Swiss albino mouse assessed as increase in radiation-reduced PLT count at 50 mg/kg, ip administered for 5 days and irradiated with gamma radiation after 1 hr of compound administration by automated micro-analyzer; format: functional, organism-based; conditions: time 5.0 day; how it was run: as §3
[13] = Toxicity in ip dosed Swiss albino mouse; format: organism-based; conditions: in vivo
[14] = test system: Nrf2 (Mus musculus); experiment: Activation of Nrf2 in mouse Hepa1c1c7 cells assessed as increase in NQO1 activity at 0.313 uM using menadione as substrate incubated for 20 mins followed by substrate addition and measured after 30 mins by spectrophotometry relative to control; conditions: filed as activator, time 50.0 min
[15] = test system: Mus musculus; experiment: Effect on hematopoiesis in gamma-irradiated Swiss albino mouse assessed as increase in radiation-reduced HGB count at 50 mg/kg, ip administered for 5 days and irradiated with gamma radiation after 1 hr of compound administration by automated micro-analyzer; format: functional, organism-based; conditions: time 5.0 day; how it was run: as §3
[16] = Toxicity in Swiss albino mouse assessed as survival rate at 50 mg/kg, ip administered for 5 days and observed for 30 days; format: organism-based; conditions: in vivo, 720 h, time 30 day; how it was run: as §4
[17] = Toxicity in non-irradiated Swiss albino mouse assessed as effect on MDA level at 50 mg/kg, ip administered for 5 days by ELISA; format: organism-based; conditions: in vivo, 120 h, time 5 day; how it was run: as §1
[18] = test system: Nrf2 (Mus musculus); experiment: Activation of Nrf2 in mouse Hepa1c1c7 cells assessed as increase in NQO1 activity at 1.25 uM using menadione as substrate incubated for 20 mins followed by substrate addition and measured after 30 mins by spectrophotometry relative to control; conditions: filed as activator, time 50.0 min
[19] = test system: Nrf2 (Mus musculus); experiment: Activation of Nrf2 in mouse Hepa1c1c7 cells assessed as increase in NQO1 activity at 5 uM using menadione as substrate incubated for 20 mins followed by substrate addition and measured after 30 mins by spectrophotometry relative to control; conditions: filed as activator, time 50.0 min
[20] = test system: Mus musculus; experiment: Antioxidant activity against radiation-induced Swiss albino mouse assessed as decrease in ROS level in liver at 50 mg/kg, ip administered for 5 days and irradiated with gamma radiation after 1 hr of compound administration by ELISA relative to control; format: functional; design: scale not given: the % may be the effect or the level left; conditions: time 5 day; how it was run: as §2
[21] = test system: Nrf2 (Mus musculus); experiment: Activation of Nrf2 in mouse Hepa1c1c7 cells assessed as increase in NQO1 activity using menadione as substrate incubated for 20 mins followed by substrate addition and measured after 30 mins by spectrophotometry; conditions: filed as activator, time 50.0 min
[22] = test system: Nrf2 (Mus musculus); experiment: Activation of Nrf2 in mouse Hepa1c1c7 cells assessed as increase in NQO1 activity at 20 uM using menadione as substrate incubated for 20 mins followed by substrate addition and measured after 30 mins by spectrophotometry relative to control; conditions: filed as activator, time 50.0 min
[23] = Toxicity in non-irradiated Swiss albino mouse assessed as increase in NQO1 level at 50 mg/kg, ip administered for 5 days by ELISA; format: organism-based; conditions: in vivo, 120 h, time 5 day; how it was run: as §1
[24] = Toxicity in non-irradiated Swiss albino mouse assessed as increase in ROS level at 50 mg/kg, ip administered for 5 days by ELISA; format: organism-based; conditions: in vivo, 120 h, time 5 day; how it was run: as §1

Chain of Nuclear factor erythroid 2-related factor 2 (Mus musculus) (Q60795 whole entry, looked up): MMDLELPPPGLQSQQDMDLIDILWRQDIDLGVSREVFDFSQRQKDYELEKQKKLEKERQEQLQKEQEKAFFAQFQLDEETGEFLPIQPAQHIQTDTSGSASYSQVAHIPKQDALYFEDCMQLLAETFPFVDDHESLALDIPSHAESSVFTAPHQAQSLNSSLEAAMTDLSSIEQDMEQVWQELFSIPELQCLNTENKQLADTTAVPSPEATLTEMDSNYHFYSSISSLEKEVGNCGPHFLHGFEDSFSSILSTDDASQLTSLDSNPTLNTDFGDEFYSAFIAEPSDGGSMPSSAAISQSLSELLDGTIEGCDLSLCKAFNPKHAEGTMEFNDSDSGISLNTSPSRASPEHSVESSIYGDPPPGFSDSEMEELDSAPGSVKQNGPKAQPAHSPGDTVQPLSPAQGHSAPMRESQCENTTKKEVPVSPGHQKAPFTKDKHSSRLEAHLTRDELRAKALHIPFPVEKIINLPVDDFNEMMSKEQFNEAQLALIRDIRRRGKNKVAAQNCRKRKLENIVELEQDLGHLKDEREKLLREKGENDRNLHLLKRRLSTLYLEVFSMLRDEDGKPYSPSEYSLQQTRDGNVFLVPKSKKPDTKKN

SMILES: COc1cc(NC(=O)CSc2nc3c(I)cc(I)cc3c(=O)n2-c2ccc(S(N)(=O)=O)cc2)cc(OC)c1OC
- Activity [1]: Non-Toxic
- Activity [2]: Non-Toxic
- Activity [3]: 30%
- Activity [4]: Active
- Activity [5]: Non-Toxic
- T/C [6]: 1.43
- Activity [7]: 28%
- T/C [8]: 1.16
- T/C [9]: 2.42
- T/C [10]: 1.08
- Activity [11]: 19%
- Activity [12]: Active
- LD50 [13]: 500 mg/kg
- T/C [14]: 1.02
- Activity [15]: Active
- Activity [16]: Non-Toxic
- Activity [17]: Non-Toxic
- T/C [18]: 1.1
- T/C [19]: 1.24
- Activity [20]: 23%
- Activity [21]: Dose-dependent effect
- CD [21]: 20 µM
- T/C [22]: 1.98
- Activity [23]: Non-Toxic
- Activity [24]: Non-Toxic
